Screens from PubChem BioAssay.
ARFGAP1 inh – rat ARFGAP1 inhibition | Q62848 | Arfgap1-stimulated ARF1 GTP hydrolysis, GDP FP detection | hit rate 0.26% among 360,000 | inhibition, % at 16.5 µM;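 active = inhibition above a per-plate limit, mean inhibition of low control wells plus 3 SD, cut at about 25% in these data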;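 note: 0% = DMSO wells with enzyme and 100% = wells lacking Arfgap1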
Target sequence (Q62848 1-136 limits assumed): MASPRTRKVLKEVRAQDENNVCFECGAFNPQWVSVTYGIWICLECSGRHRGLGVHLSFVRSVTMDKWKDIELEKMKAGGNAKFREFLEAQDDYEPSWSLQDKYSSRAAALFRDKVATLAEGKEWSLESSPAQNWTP
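System: truncated rat Arfgap1 GAP domain / Benchmarks: high control wells lacking Arfgap1, low control full reaction with DMSO / Times: compound-enzyme preincubation 20 min, reaction 120 min, detection 60 min, 25 °C / Repeats: one replicate per compound / Also added: human ARF1(Δ1-17)-GTP substrate / Measured by: Tracer-displacement fluorescence polarization with EDTA stop, 620/688 nm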
CSN deneddyl inh – inhibitors of human CSN-mediated cullin deneddylation. Q92905. Purified CSN, SCF-Nedd8-OG deneddylation, fluorescence polarization. inhibition, % at 12.5 µM. hit rate 0.38% among 360,000. AID 651999;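 active = pattern-corrected inhibition above about 35%, with an unprinted fluorescence ratio check between 0.5 and 1.5, limit read from the data, passing the limit was not always enough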;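 note: 0% = enzyme with substrate and 100% = substrate without enzyme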
Target sequence (Q92905 whole entry, looked up, one chain of several): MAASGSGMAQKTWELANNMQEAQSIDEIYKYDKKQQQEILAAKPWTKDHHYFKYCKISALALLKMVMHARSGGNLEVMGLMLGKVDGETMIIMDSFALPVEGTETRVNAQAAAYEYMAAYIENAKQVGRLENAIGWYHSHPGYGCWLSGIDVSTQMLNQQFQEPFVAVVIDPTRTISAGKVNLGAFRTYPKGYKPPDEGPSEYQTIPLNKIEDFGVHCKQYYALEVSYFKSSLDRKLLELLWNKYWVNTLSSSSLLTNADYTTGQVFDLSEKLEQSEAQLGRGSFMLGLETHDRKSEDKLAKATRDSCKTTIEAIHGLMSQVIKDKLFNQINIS
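Assay system: HEK293T-derived human Csn5 enzyme; quantity: 0.24 nM enzyme; medium: Tris/NaCl/DTT buffer, pH 7.5; also added: substrate SCFSkp2-Nedd8OG, 10 nM; doses: 12.5 µM compound; schedule: 90 min reaction at room temperature; signal: FP; read-out: % inhibition of substrate cleavage by Csn5; benchmarks: substrate-only high control, full reaction low control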
ASAP1 GAP inh – inhibitors of human ASAP1 ArfGAP activity. AID 624377. ASAP1-stimulated ARF1 GTP hydrolysis, GDP FP detection. Q9ULH1. inhibition, % at 16.5 µM. hit rate 0.19% among 360,000; in the data active = inhibition above about 25%;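 note: 0% = vehicle with enzyme and substrate and 100% = no enzyme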
HNF4A DNA FP – change in binding of human HNF4 alpha to DNA | activity change, % at 10 µM | HNF4a-FITC DNA binding, fluorescence polarization, 1 h | hit rate 0.3% among 360,000 | P41235; in the data active = activity change above about 30%, passing the limit was not always enough
Starred values were filed as active, the others as inactive. Compounds with a hit are over-represented: about 0.95% of the library has one in this group of screens.

For COc1ccc(-c2cc(=O)oc3c(C)c(OCC(=O)Nc4cccnc4)ccc23)cc1 the results were ARFGAP1 inh -2, CSN deneddyl inh 90*, ASAP1 GAP inh -5 and HNF4A DNA FP 18.
Screening O=C(N[C@H](C(=O)N1CCC[C@H]1C(=O)NC1CCCC1)C1CCCCC1)C1CC1 returned ARFGAP1 inh 4 and ASAP1 GAP inh 3.
CC(C)(C)N1C(=O)Cc2c1nc(N)c1c(N)nc(N3CCCCC3CO)c(C#N)c21 (stereo not drawn) was read as CSN deneddyl inh 53* and HNF4A DNA FP 6.
For CCOC(=O)c1c(NC(=O)CSc2nnc(C)s2)sc2c1CCN(C)C2 the results were ARFGAP1 inh 3, CSN deneddyl inh 43*, ASAP1 GAP inh -2 and HNF4A DNA FP 73*.
For COc1ccc2nc(C)cc(N/N=C/c3ccccc3)c2c1 the results were CSN deneddyl inh 10 and HNF4A DNA FP -12.
`CSC1=C(C#N)C(c2ccncc2)C(C(=O)Nc2ccccc2)=C(C)N1` (stereo not drawn) gave ARFGAP1 inh -6, CSN deneddyl inh 93*, ASAP1 GAP inh -14 and HNF4A DNA FP -2.
Screening Cc1ccc(CNc2ccc3nnc(-c4ccccc4)n3n2)cc1 returned ARFGAP1 inh -2, CSN deneddyl inh 38*, ASAP1 GAP inh 1 and HNF4A DNA FP 3.
Screening O=C(CNS(=O)(=O)c1ccc(Cl)cc1)N1CCN(c2ccc(F)cc2)CC1 returned ARFGAP1 inh -17, CSN deneddyl inh -2, ASAP1 GAP inh -8 and HNF4A DNA FP 9.
`COc1ccc(C(=O)Nc2cc(C(C)=O)c(/C=C/N(C)C)oc2=O)cc1` gave ARFGAP1 inh 12, CSN deneddyl inh 52*, ASAP1 GAP inh 5 and HNF4A DNA FP 117*.
Screening Nc1nc(CN2CCC(Cc3ccccc3)CC2)nc(Nc2ccccc2)n1 returned ARFGAP1 inh 3, CSN deneddyl inh 0, ASAP1 GAP inh 7 and HNF4A DNA FP 54*.
`N#C/C(=C\C1=C(N2CCOCC2)C(=C\c2ccc(Cl)cc2)/CC1)C(=O)Nc1ccccc1F` gave ARFGAP1 inh -5, CSN deneddyl inh 17, ASAP1 GAP inh -2 and HNF4A DNA FP 28.
For c1ccc(C2=NN(c3ccccc3)CC2)cc1 the results were ARFGAP1 inh 11, CSN deneddyl inh 7, ASAP1 GAP inh 11 and HNF4A DNA FP -1.
For CCCN1CCCCC(NC(=O)c2ccccc2OC)C1=O (stereo not drawn) the results were ARFGAP1 inh -6 and ASAP1 GAP inh 7.
Screening COc1ccccc1CCC(=O)OCC(=O)Nc1ccc2[nH]c(=O)[nH]c2c1 returned ARFGAP1 inh 0, CSN deneddyl inh -3, ASAP1 GAP inh -2 and HNF4A DNA FP -5.
For CC1(C)Cc2c(c(=S)nc(-c3ccccc3)n2CCCN2CCOCC2)CO1 the results were ARFGAP1 inh -5, CSN deneddyl inh 37*, ASAP1 GAP inh -3 and HNF4A DNA FP -2.
`COc1cc(O)c(C(C)=O)c(CC(=O)O)c1` gave ARFGAP1 inh 6, CSN deneddyl inh 35*, ASAP1 GAP inh -4 and HNF4A DNA FP -15.
COc1ccc2cc1Oc1ccc(cc1)CC1c3c(cc(OC)c4c3Oc3cc5c(cc3O4)CCNC5C2)CCN1C (stereo not drawn) was read as CSN deneddyl inh 4 and HNF4A DNA FP 100*.
For O=C(CSc1ccc(C(F)(F)F)cc1[N+](=O)[O-])Nc1ccccc1 the results were ARFGAP1 inh 18, CSN deneddyl inh -3, ASAP1 GAP inh 31* and HNF4A DNA FP -4.
Screening CCOc1cc(/C=N/NC(=O)c2nnn(-c3nonc3N)c2C)ccc1OCc1ccc(F)cc1 returned ARFGAP1 inh 5, CSN deneddyl inh 5, ASAP1 GAP inh 9 and HNF4A DNA FP 0.
For O=C(CSc1nnc(CNC(=O)c2ccccc2F)o1)NCc1ccco1 the results were ARFGAP1 inh -3, CSN deneddyl inh 40*, ASAP1 GAP inh -1 and HNF4A DNA FP 8.
`Cn1cccc1/C=C1\SC(=S)N(Nc2ccccc2)C1=O` gave ARFGAP1 inh 15, CSN deneddyl inh 34, ASAP1 GAP inh 4 and HNF4A DNA FP 58*.
COc1ccc(OC)c(NC(=O)CCC(=O)N(Cc2ccc(OC)c(OC)c2)c2nccs2)c1 was read as ARFGAP1 inh -7, CSN deneddyl inh 43*, ASAP1 GAP inh -6 and HNF4A DNA FP -3.
CCC(=O)Nc1sc2c(c1C(N)=O)CCN(C(C)=O)C2 was read as ARFGAP1 inh -1, CSN deneddyl inh 4, ASAP1 GAP inh 12 and HNF4A DNA FP 1.
For O=C(NC1CCCCC1)C(c1ccccc1F)n1c(=O)c(-c2ccco2)nc2ccccc21 (stereo not drawn) the results were ARFGAP1 inh -3, CSN deneddyl inh 20, ASAP1 GAP inh -2 and HNF4A DNA FP 34*.
CCCCOCCCNC(=O)C[C@H]1C[C@@]2(C(=O)OC)C(=C[C@H](C(C)(C)C)O[C@@H]2C)N(Cc2ccc3c(c2)OCO3)C1=O was read as ARFGAP1 inh 9 and ASAP1 GAP inh -2.
`CCN(CC)c1ccc(C=C2SC(=S)NC2=O)cc1` gave ARFGAP1 inh -15, CSN deneddyl inh -74, ASAP1 GAP inh 12 and HNF4A DNA FP 5.
COC(=O)[C@]12C[C@H](CC(=O)NCc3ccccc3)C(=O)N(CCC3=CCCCC3)C1=C[C@H](COCc1ccccc1)O[C@@H]2C was read as ARFGAP1 inh 10 and ASAP1 GAP inh -3.
CCOC(=O)C1CCN(Cc2nc3ccc([N+](=O)[O-])cc3c(=O)n2-c2ccc(OC)cc2OC)CC1 was read as ARFGAP1 inh 13, CSN deneddyl inh 0, ASAP1 GAP inh 16 and HNF4A DNA FP -2.
Screening COc1ccc(N/C=C\C(=O)c2ccc(Br)cc2)cc1OC returned ARFGAP1 inh -2, CSN deneddyl inh 53*, ASAP1 GAP inh -6 and HNF4A DNA FP 123.
`CCCC(CCC)C(=O)Nc1cccc(-c2cn3c(n2)SCC3)c1` gave ARFGAP1 inh 15, CSN deneddyl inh -4, ASAP1 GAP inh 0 and HNF4A DNA FP 38*.
`CC(=O)Oc1ccc(/C=C2/SC(=S)N(Cc3ccccc3)C2=O)cc1` gave ARFGAP1 inh 5, CSN deneddyl inh 13, ASAP1 GAP inh 2 and HNF4A DNA FP 50*.
Screening CC(=O)N1CCc2cc(N=NC3=C(O)CC(C)(C)CC3=O)ccc21 returned ARFGAP1 inh -3, CSN deneddyl inh 29, ASAP1 GAP inh -6 and HNF4A DNA FP 66*.
`O=Cc1ccc2oc3nc4n(c(=O)c3c(=O)c2c1)CCCS4` gave ARFGAP1 inh 8, CSN deneddyl inh 45*, ASAP1 GAP inh 10 and HNF4A DNA FP -32.
